Assay results as given in ChEMBL document CHEMBL4665761, “Optimizing the Benefit/Risk of Acetyl-CoA Carboxylase Inhibitors through Liver Targeting” (J Med Chem, 2020).
Converted amounts (≈) assume the structure as drawn. The source made the active and inactive calls. The calls are words filed in the database; no cut-off is given here.

What was measured:
[1] = Ratio of drug uptake in Wistar-Hannover rat unbound liver to plasma concentration at 10 mg/kg, po hydrochloride salt form of compound after 6 hrs by LC/MS-MS analysis; format: ADME, organism-based; conditions: liver and plasma
Method in brief: (§1)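 Male Wistar-Hannover rats (n = 2 or 3) dosed orally as a suspension in 0.5% methyl cellulose with 0.1% Tween 80. Plasma and liver sampled 6 h post-dose. Kp is total liver/plasma; Kpu,u uses unbound fractions from equilibrium dialysis of plasma and liver.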

[2] = Drug uptake in Wistar-Hannover rat liver at 10 mg/kg, po using hydrochloride salt form of compound after 6 hrs by LC/MS-MS analysis; format: ADME, organism-based; conditions: read-out: Drug uptake
Method in brief: (§2)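 Male Wistar-Hannover rats, n = 2 or 3, given an oral suspension in 0.5% methyl cellulose with 0.1% Tween 80; one compound was dosed as the HCl salt. Total plasma and liver concentrations were measured 6 h post-dose. Kp = liver/plasma total concentration. Kpu,u uses fu values from equilibrium dialysis.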

[3] = Ratio of drug uptake in Wistar-Hannover rat liver to plasma at 10 mg/kg, po hydrochloride salt form of compound after 6 hrs by LC/MS-MS analysis; format: ADME, organism-based; conditions: liver and plasma; method in brief: as §1
[4] = Drug uptake in Wistar-Hannover rat assessed as plasma concentration at 10 mg/kg, po hydrochloride salt form of compound after 6 hrs by LC/MS-MS analysis; format: ADME, organism-based; method in brief: as §2
[5] = Apparent permeability in MCDKII-LE cells at 2 uM incubated for 30 mins; format: ADME, cell-based, Canis lupus familiaris, MDCKII-LE; conditions: dog, MDCK
Method in brief: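 MDCK-LE (low-efflux) cell monolayers with a 30 min pre-incubation. Read-out is apparent passive permeability (Papp, 10^-6 cm/s).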

Acetyl-CoA carboxylase 2 = Acetyl-CoA carboxylase 2 (Homo sapiens, UniProt O00763); test: Inhibition of recombinant human ACC2 using acetyl coA as substrate incubated for 1 hr by transcreener fluorescence polarization assay
Method in brief: (§3)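 Recombinant human enzyme, Transcreener assay run per an earlier protocol. IC50 is the geometric mean of at least three replicates, also given as pIC50 ± SD.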

Acetyl-CoA carboxylase 1 = Acetyl-CoA carboxylase 1 (Homo sapiens, UniProt Q13085); test: Inhibition of recombinant human ACC1 using acetyl coA as substrate incubated for 1 hr by transcreener fluorescence polarization assay; method in brief: as §3
[6] = Thermodynamic solubility of the compound at pH 7.4 after 24 hrs; format: physicochemical; conditions: buffer, read-out: Therm_solubility
[7] = Thermodynamic solubility of the compound at pH 1.2 after 24 hrs; format: physicochemical; conditions: buffer, read-out: Therm_solubility
[8] = Thermodynamic solubility of the compound at pH 6.5 after 24 hrs; format: physicochemical; conditions: buffer, read-out: Therm_solubility
[9] = AUC (0 to 24 hrs) in Wistar-Hannover rat plasma at 1 mg/kg, iv and measured up to 24 hrs by LC/MS-MS analysis; format: ADME, organism-based; parameters: route intravenous, dose 1 mg/kg, time <=24
Method in brief: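 Male Wistar-Hannover rats (240–350 g) with jugular vein cannulas were given 1 mg/kg IV at 2 mL/kg. Vehicle, depending on compound, was 10% DMSO/90% of 20% sulfobutylether-β-cyclodextrin in water or 10% DMSO/30% PEG400/60% water. AUC0–24 came from plasma concentration–time data by the linear trapezoidal rule, averaged for n = 2. Lower detection limit was 1 ng/mL.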

[10] = Cmax in Wistar-Hannover rat plasma at 4 mg/kg, po and measured up to 24 hrs by LC/MS-MS analysis; format: ADME, organism-based; parameters: route oral, dose 4 mg/kg, time <=24
[11] = Half life in Wistar-Hannover rat plasma at 1 mg/kg, iv and measured up to 24 hrs by LC/MS-MS analysis; format: ADME, organism-based
Method in brief: (§4)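 Male Wistar-Hannover rats (240–350 g) with jugular vein cannulas, dosed 1 mg/kg IV (2 mL/kg) or PO. IV vehicle was 10% DMSO/90% of 20% sulfobutylether-β-cyclodextrin in water, or 10% DMSO/30% PEG400/60% water. Plasma was analysed by LC-MS/MS. Parameters come from plasma concentration–time data, n = 2: Cmax observed directly, AUC0-24 by the linear trapezoidal rule, CL = IV dose/AUC, Vss = dose/(AUC × elimination rate constant).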

[12] = Apparent volume of distribution at steady state in Wistar-Hannover rat plasma at 1 mg/kg, iv and measured up to 24 hrs by LC/MS-MS analysis; format: ADME, organism-based; conditions: read-out: Vdss(app); method in brief: as §4
[13] = Clearance in Wistar-Hannover rat plasma at 1 mg/kg, iv and measured up to 24 hrs by LC/MS-MS analysis; format: ADME, organism-based; method in brief: as §4
OATP1B3 = target: T1, OATP1B3 (Homo sapiens, UniProt Q9NPD5); test: Substrate activity at human OATP1B3 stably expressed in HEK293 cells assessed as ratio of total to passive cellular uptake at 1 to 3 uM incubated for 0.5 to 4 mins by LC/MS-MS analysis; format: ADME, cell-based; conditions: HEK293 cells stably expressing human OATP1B3, dose 1-3 µM, time 0.5-4 min
T1 sequence (Q9NPD5 whole entry): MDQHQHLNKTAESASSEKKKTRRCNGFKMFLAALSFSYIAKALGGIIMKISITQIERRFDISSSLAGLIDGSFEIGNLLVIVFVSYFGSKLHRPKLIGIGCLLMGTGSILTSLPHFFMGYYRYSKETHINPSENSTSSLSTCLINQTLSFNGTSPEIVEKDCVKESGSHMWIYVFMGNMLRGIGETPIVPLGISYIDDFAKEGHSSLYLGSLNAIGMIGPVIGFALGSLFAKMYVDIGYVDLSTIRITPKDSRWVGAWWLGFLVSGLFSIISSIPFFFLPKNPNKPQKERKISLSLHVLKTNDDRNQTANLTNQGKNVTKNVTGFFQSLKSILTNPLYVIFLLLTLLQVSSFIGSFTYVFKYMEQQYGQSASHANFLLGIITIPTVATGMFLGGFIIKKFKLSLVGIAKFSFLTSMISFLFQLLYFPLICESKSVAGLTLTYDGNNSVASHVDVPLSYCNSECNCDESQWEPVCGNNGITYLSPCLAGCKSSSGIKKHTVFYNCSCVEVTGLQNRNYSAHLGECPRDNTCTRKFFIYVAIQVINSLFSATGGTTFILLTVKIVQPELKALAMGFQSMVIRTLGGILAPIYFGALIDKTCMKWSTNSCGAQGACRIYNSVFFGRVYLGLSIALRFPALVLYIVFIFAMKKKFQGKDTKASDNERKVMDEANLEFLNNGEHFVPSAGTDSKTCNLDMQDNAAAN
Method in brief: (§5)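 Stably transfected HEK293 cells and wild-type parental cells, cultured to confluency in DMEM with 10% heat-inactivated FBS and 5 µg/mL blasticidin. Uptake at 1–3 µM in HBSS/20 mM HEPES pH 7.4, 37 °C, 0.5–4.0 min. Cells washed in ice-cold buffer, lysed in MeOH, quantified by LC-MS/MS and normalized to protein. Ratio is transfected/parental uptake; >2 denotes substrate.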

OATP1B1 = target: T2, OATP1B1 (Homo sapiens, UniProt Q9Y6L6); test: Substrate activity at human OATP1B1 stably expressed in HEK293 cells assessed as ratio of total to passive cellular uptake at 1 to 3 uM incubated for 0.5 to 4 mins by LC/MS-MS analysis; format: ADME, cell-based; conditions: HEK293 cells stably expressing human OATP1B1, dose 1-3 µM, time 0.5-4 min; method in brief: as §5
T2 sequence (Q9Y6L6 whole entry): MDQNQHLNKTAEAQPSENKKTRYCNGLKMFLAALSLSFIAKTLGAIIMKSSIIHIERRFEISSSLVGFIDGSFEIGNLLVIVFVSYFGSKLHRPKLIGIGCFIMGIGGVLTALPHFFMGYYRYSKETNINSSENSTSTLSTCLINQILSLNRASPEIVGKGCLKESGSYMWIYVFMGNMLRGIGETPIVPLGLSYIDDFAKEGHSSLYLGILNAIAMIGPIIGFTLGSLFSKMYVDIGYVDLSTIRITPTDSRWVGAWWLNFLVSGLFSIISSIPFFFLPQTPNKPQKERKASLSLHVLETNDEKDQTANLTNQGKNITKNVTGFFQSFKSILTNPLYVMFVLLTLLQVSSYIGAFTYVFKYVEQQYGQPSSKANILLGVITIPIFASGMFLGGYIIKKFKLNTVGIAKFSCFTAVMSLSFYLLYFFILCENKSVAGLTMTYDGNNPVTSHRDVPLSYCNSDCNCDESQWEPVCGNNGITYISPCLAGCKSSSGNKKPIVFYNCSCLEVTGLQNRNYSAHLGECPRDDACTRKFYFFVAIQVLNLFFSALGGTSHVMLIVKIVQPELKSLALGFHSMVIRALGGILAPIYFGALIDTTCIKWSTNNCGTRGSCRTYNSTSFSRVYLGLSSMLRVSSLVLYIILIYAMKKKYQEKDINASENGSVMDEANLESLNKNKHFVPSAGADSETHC

[14] = Metabolic intrinsic clearance in human hepatocytes assessed per million cells incubated for 2 hrs; format: ADME, cell-based, Hepatocyte; conditions: read-out: CLH
Method in brief: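 Cryopreserved human hepatocytes incubated for 2 h. In vitro half-lives scaled to intrinsic clearance, expressed per 10^6 cells.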

[15] = Octanol-water partition coefficient, logD of compound at pH 7.4 at 0.5 to 2 mg incubated for 1 hr by HPLC based shake-flask method; format: physicochemical; conditions: dose 0.5-2 mg
Method in brief: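 Shake-flask octanol/water partition at pH 7.4.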

[16] = Fraction unbound in rat liver by equilibrium dialysis method
Rattus norvegicus [17] = species on record: Rattus norvegicus; test: Fraction unbound in rat plasma by equilibrium dialysis method
Rattus norvegicus [18] = test: Effect on triglyceride accumulation in Sprague-Dawley rat high fat dietary model at 10 mg/kg, po assessed as reduction in triglyceride level after 42 days by XPT clinical analyzer; format: functional, organism-based; conditions: time 42.0 day
Method in brief: (§6)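 High-fat-diet-fed Sprague-Dawley rats dosed orally for 42 days, with chow-fed and vehicle controls, n = 10 per group. Read-out is hepatic triglyceride, reported as mean ± SEM.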

Rattus norvegicus [19] = test: Effect on triglyceride accumulation in po dosed Sprague-Dawley rat high fat dietary model assessed as reduction in triglyceride level after 42 days by XPT clinical analyzer; format: functional, organism-based; conditions: time 42.0 day; method in brief: as §6
Rattus norvegicus [20] = test: Inhibition of DNL in po dosed Sprague-Dawley rat assessed as reduction in DNL level in liver pretreated with one hr followed by [14C]-acetate treatment and measured after 1 hr; format: functional, organism-based
Method in brief: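 Sprague-Dawley rats given single oral doses of 0.03–300 mg/kg in 0.5% methyl cellulose vehicle, n = 16 per dose. Read-out is incorporation of 14C-acetate into lipids in liver, bone marrow and lung, measured at 2 h post-dose relative to vehicle. Data are mean ± SEM. EC50 is reported with a 95% confidence interval.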

Homo sapiens = species on record: Homo sapiens; test: Inhibition of ACC (unknown origin) at 100 uM

Sequence of Acetyl-CoA carboxylase 2 (O00763 whole entry): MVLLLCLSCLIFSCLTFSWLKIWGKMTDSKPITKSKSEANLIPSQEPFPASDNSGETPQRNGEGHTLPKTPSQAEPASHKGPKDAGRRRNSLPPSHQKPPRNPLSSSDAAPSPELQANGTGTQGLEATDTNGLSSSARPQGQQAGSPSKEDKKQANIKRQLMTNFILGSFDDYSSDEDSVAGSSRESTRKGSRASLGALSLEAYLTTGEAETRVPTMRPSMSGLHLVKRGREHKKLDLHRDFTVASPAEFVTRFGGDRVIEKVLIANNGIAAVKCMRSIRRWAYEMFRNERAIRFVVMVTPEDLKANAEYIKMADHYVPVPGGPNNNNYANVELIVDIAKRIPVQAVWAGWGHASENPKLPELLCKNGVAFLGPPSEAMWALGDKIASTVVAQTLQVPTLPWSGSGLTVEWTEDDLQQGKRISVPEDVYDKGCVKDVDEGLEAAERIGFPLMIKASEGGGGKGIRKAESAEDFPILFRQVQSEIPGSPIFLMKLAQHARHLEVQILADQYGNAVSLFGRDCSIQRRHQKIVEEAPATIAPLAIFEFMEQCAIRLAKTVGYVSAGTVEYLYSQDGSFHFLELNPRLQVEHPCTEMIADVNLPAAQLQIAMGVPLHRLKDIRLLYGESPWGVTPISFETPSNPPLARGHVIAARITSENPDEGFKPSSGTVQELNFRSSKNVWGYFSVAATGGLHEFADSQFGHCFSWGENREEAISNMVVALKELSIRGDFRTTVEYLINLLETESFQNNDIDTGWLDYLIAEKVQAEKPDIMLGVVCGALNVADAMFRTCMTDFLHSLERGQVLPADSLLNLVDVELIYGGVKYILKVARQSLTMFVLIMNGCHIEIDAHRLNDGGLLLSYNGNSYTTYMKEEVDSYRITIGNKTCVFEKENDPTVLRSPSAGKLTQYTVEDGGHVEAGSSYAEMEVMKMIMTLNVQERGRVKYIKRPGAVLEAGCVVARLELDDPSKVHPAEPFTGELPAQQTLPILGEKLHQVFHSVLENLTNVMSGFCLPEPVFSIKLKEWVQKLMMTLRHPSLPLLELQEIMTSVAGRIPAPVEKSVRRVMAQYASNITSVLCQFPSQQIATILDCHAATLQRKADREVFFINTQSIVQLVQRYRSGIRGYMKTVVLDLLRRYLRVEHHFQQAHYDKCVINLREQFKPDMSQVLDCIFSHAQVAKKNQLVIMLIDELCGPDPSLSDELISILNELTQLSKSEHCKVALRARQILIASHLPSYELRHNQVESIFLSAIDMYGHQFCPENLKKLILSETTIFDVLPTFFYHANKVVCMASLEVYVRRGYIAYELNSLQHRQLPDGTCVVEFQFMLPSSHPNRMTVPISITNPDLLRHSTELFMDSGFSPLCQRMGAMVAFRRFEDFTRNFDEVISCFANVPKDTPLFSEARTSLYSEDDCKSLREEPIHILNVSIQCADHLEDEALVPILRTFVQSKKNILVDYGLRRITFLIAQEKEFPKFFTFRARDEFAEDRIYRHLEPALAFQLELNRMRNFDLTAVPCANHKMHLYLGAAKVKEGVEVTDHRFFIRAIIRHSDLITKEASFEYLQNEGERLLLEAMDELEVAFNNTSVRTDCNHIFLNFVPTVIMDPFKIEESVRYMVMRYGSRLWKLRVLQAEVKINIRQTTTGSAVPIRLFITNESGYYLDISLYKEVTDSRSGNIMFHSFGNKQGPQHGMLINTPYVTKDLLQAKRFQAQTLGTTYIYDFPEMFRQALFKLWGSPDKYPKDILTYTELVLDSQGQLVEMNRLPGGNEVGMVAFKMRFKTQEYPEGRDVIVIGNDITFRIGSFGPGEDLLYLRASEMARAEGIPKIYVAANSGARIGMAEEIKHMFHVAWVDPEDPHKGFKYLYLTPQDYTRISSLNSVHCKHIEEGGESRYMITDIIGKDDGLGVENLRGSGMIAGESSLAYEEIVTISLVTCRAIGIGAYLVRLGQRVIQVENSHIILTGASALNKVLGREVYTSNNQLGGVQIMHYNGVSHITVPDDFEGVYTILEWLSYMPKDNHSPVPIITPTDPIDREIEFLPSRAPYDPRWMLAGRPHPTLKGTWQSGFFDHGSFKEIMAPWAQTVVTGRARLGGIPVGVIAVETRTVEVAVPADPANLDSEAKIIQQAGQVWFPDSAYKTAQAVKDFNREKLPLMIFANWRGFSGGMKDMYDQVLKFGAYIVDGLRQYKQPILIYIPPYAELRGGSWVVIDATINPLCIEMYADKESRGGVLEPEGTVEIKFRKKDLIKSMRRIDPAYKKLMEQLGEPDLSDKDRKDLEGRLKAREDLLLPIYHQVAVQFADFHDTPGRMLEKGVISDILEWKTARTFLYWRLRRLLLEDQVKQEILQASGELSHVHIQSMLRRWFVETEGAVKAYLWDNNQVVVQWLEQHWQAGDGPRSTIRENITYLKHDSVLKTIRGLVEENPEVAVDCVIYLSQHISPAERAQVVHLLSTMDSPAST

Structure (SMILES)	Papp at 0.5 h, 2 µM [5] [×10⁻⁶ cm/s]	IC50 (Acetyl-CoA carboxylase 2) [µM]	IC50 (Acetyl-CoA carboxylase 1) [µM]	logD at 1 h [15]	other results
CC(C)n1ncc2c1C(=O)CC1(CCN(C(=O)c3cc(-c4ccc(C(=O)O)cc4)nc(N(C)C)c3)CC1)C2.Cl	–	–	–	–	Kp uu at 6 h [1]: 79; concentration at 6 h [2]: 9920 ng/mL; Kp at 6 h [3]: 173; concentration at 6 h [4]: 57.4 ng/mL
Cc1nc2cc(C(=O)N3CCC4(CC3)CC(=O)c3c(c(C(=O)O)nn3C(C)C)C4)ccc2[nH]1	0.5	1.2	12	–	–
CC(C)n1ncc2c1C(=O)CC1(CCN(C(=O)c3cc(-c4ccc(C(=O)O)cc4)nc(N(C)C)c3)CC1)C2	13	0.0056	0.0077	1.4	solubility thermodynamic at 24 h [6]: 13 µM (≈ 6.7 µg/mL); solubility thermodynamic at 24 h [7]: 2 µM (≈ 1.03 µg/mL); solubility thermodynamic at 24 h [8]: 3 µM (≈ 1.55 µg/mL); AUC(0-t) [9]: 519 ng·h/mL; Cmax [10]: < 1 ng/mL; half-life [11]: 7.5 h; Vd [12]: 5.2 L/kg; clearance [13]: 31.3 mL/min/kg; uptake ratio at up to 3 µM (OATP1B3): 1.4; uptake ratio at up to 3 µM (OATP1B1): 2.1; hepatocyte CLint [14]: < 3 µL/min/1e6 cells; fraction unbound [16]: 0.026; fraction unbound (Rattus norvegicus [17]): 0.057
CC(C)(C)n1cc2c(n1)C(=O)CC1(CCN(C(=O)c3ccc4[nH]nc(C(=O)O)c4c3)CC1)O2	< 0.4	0.033	0.13	–	–
CN(C)c1cc(C(=O)N2CCC3(CC2)CC(=O)c2nn(C(C)(C)C)cc2O3)cc(-c2ccc(C(=O)O)cc2)n1	0.5	0.0094	0.017	0.8	hepatocyte CLint [14]: 7.5 µL/min/1e6 cells
CC(C)(C)n1cc2c(n1)C(=O)CC1(CCN(C(=O)c3cccc(-c4ccc(C(=O)O)cc4)c3)CC1)O2	2.5	0.092	0.44	–	–
CC(C)(C)n1cc2c(n1)C(=O)CC1(CCN(C(=O)c3cccc(-c4cccc(C(=O)O)c4)c3)CC1)O2	1.3	0.2	1.5	–	–
CC(C)(C)n1cc2c(n1)C(=O)CC1(CCN(C(=O)c3ccnc(-c4ccc(C(=O)O)cc4)c3)CC1)O2	–	0.19	1.1	-0.4	–
COc1cc(C(=O)N2CCC3(CC2)CC(=O)c2c(cnn2C(C)C)C3)cc(-c2ccc(C(=O)O)cc2)n1	–	–	–	–	Activity (Rattus norvegicus [18]): Active; Activity (Rattus norvegicus [19]): Dose-dependent effect; inhibition (Rattus norvegicus [20]): Dose-dependent effect; inhibition (Homo sapiens): inactive
